In general, pIC50 refers to the negative decadic logarithm of the IC50, by convention in mol/L. A word on the CC50: it is the concentration that lowers cell viability or growth by half.

The structures appear in SMILES notation. pIC50: −log10 of the molar value.

We go through one compound from ChEMBL document CHEMBL1133473, “Synthesis and antiviral activity of 4-benzyl pyridinone derivatives as potent and selective non-nucleoside human immunodeficiency virus type 1 reverse transcriptase inhibitors” (J Med Chem, 2000).

Experiment [1] relates to Human immunodeficiency virus 1. The experiment is described as follows: Inhibitory concentration against HIV-1 IIIB strain. The experiment is classed as functional, organism-based. The method, boiled down: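 MT4 cells infected with HIV-1 IIIB; antiviral effect read as protection from virus-induced cytopathogenicity by MTT. Compounds taken from DMSO stock, diluted in culture medium.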

The subject of experiment [2] is MT4. The experiment is described as follows: Cytotoxicity against MT-4 cells infected with HIV-1 IIIB strain. The conditions noted are these: Homo sapiens. The class given is functional.
Experiment [3] relates to CEM-SS. The experiment is described as follows: Tested for inhibitory concentration on HIV-I Lai wild type in CEM-SS cell line. The class given is functional, cell-based. The following applies: Homo sapiens. The method, boiled down:
(§1)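 CEM-SS lymphocytic cells infected with 100 TCID50 of HIV-1 LAI, or of the nevirapine-resistant N119 strain carrying an RT codon 181 mutation. Virus adsorbed 30 min, unbound virus removed by two washes, then cells cultured 5 days with serial compound dilutions. Read-out: RT activity of particles released into the supernatant. IC50 from a computer median effect plot of dose-effect data.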

Experiment [4] concerns Human immunodeficiency virus 1. Nature of the experiment: Tested for cytotoxic concentration on HIV-I nevirapine resistant strain. The experiment is classed as functional. The essentials: (§2)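 CEM-SS cells, uninfected, cultured 5 days with compound. Compounds were taken from a DMSO solution at 10^-2 M (10^-3 M or lower if insoluble), diluted 1:100 in medium, then serially diluted in medium.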

A short description of experiment [5]: Cytotoxicity against Macrophages infected with HIV-1 Bal/Mono. The conditions noted are these: Human immunodeficiency virus 1. The class given is functional.
Experiment [6] has as its system Human immunodeficiency virus 1. The experiment is described as follows: Selectivity index is the ratio of CC50 to IC50. The experiment is classed as functional.
The nature of experiment [7]: Selectivity index is the ratio of CC50 to IC50 against HIV-1 nevirapine resistant strain. The class given is functional.
The test system of experiment [8] is Human immunodeficiency virus 1. The experiment is described as follows: Inhibitory concentration against HIV-1 AZTres. The experiment is classed as functional, organism-based. The method, boiled down: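 AZT-resistant HIV-1 isolate A018 G910-6 tested in cell culture; virus production measured as RT activity of particles released into the culture supernatant.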

The subject of experiment [9] is Human immunodeficiency virus 1. The experiment is described as follows: Tested for inhibitory concentration on HIV-I nevirapine resistant strain. The experiment is classed as functional, organism-based. The method, boiled down: as §1
Experiment [10] in a line: Cytotoxicity against PBMC cells infected with HIV-2 D 194. The experiment is classed as functional. The conditions noted are these: Human immunodeficiency virus 2, PBMC.
The target in experiment [11] is Human immunodeficiency virus type 1 reverse transcriptase (Human immunodeficiency virus 1, UniProt Q72547). The experiment is described as follows: Tested for inhibitory concentration on HIV-1 Reverse transcriptase in the presence of poly(c)-oligo-(dG). The essentials: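 Recombinant HIV-1 RT purified from yeast, 20-50 nM. Reaction at 37 °C for 10 min in 50 mM Tris-HCl pH 8.0, 5 mM MgCl2, 4 mM DTT, 80 mM KCl, BSA, 0.48 A260 units/mL poly(C)-oligo(dG) (5:1), 2 µM dGTP plus [3H]dGTP. Stopped with cold 10% TCA plus 0.1 M pyrophosphate; precipitates filtered, scintillation counted. Compounds dissolved in DMSO.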

Experiment [12] in a line: Inhibitory concentration against HIV-2 D 194. The experiment is classed as functional. The essentials: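 Cell-based antiviral assay against this HIV-2 isolate. Compounds were dissolved in DMSO as 10^-2 M stocks, or 10^-3 M or lower when insoluble, diluted 1% in culture medium, then serially diluted in medium. Virus production was read as reverse transcriptase activity of particles released into the culture supernatant. IC50 was taken from a median-effect plot of the dose-effect data.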

In experiment [13] the test system is MT4. The experiment is described as follows: Cytotoxicity against MT-4 cells infected with HIV-1 AZTres. The class given is functional. The conditions noted are these: Homo sapiens.
The subject of experiment [14] is Human immunodeficiency virus 1. Nature of the experiment: Inhibitory concentration against HIV-1 Bal/Mono. The experiment is classed as functional, organism-based. The essentials:
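Macrophage-tropic HIV-1 Bal in monocyte-derived macrophages kept serum-free in AIM V medium with 100 U/mL GM-CSF. Virus output measured as supernatant particle-associated RT activity.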

Experiment [15] is described as follows: Cytotoxicity against PBMC cells infected with HIV-1 IIIB strain. The class given is functional. The conditions noted are these: Human immunodeficiency virus 1, PBMC.
Experiment [16] deals with CEM-SS. Nature of the experiment: Tested for cytotoxic concentration on HIV-I Lai wild type in CEM-SS cell line. The experiment is classed as functional. The conditions noted are these: Homo sapiens. The essentials: as §2

Turning to `CCc1c(C)nc(O)c(N)c1Cc1cc(C)cc(C)c1`, the pIC50 in [1] is 6.51; in experiment [1] (Human immunodeficiency virus 1), 6.30; in the experiment on CEM-SS [3], 7.77; in experiment [8] it was 5.36; in [9] it was 6.00; in experiment [11] it was 7.00. For the same compound, the figures for the pIC50 in experiment [12] and in experiment [14] were less than 5.00 and 6.89, respectively. The CC50 (with MT4 [2]; in experiment [4]; in [5]; in [10]; with MT4 [13]; in experiment [15]) was more than 10 µM in each case. This compound had a CC50 in the experiment on CEM-SS [16] of more than 10 µM. In addition, the SI is more than 588 in [6] and more than 10 in experiment [7].
